Measured values from ChEMBL document CHEMBL1126875, “Synthesis and LTB4 receptor antagonist activities of the naturally occurring LTB4 receptor antagonist Leucettamine A and related analogues” (J Med Chem, 1993).

Columns and labels:
[1] = molecular target: T1, Leukotriene B4 receptor 1 (Homo sapiens, UniProt Q15722); assay: Binding affinity against Leukotriene B4 receptor on intact differentiated U-937 cells in competitive binding assay with [3H]LTB4; type: cell-based
Outline: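 Differentiated U-937 cells (1.3% DMSO, 3–4 days), washed; 10⁶ intact cells incubated in HBSS with 0.1% ovalbumin and 0.2 nM [³H]LTB₄, 20 min at 0 °C. Nonspecific binding defined with 1 μM unlabeled LTB₄. Filtration then scintillation counting. IC₅₀ converted to Ki by Cheng–Prusoff.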

U-937 [2] = assay: Inhibition of [3H]LTB4 binding in whole cells; conditions: Homo sapiens
U-937 [3] = assay: Inhibition of [3H]LTB4 binding in whole cells (U-937); conditions: Homo sapiens
[4] = molecular target: T1, Leukotriene B4 receptor 1; assay: Binding affinity against Leukotriene B4 receptor on U-937 cell membrane preparations in competitive binding assay with [3H]LTB4

T1 sequence (Q15722 whole entry): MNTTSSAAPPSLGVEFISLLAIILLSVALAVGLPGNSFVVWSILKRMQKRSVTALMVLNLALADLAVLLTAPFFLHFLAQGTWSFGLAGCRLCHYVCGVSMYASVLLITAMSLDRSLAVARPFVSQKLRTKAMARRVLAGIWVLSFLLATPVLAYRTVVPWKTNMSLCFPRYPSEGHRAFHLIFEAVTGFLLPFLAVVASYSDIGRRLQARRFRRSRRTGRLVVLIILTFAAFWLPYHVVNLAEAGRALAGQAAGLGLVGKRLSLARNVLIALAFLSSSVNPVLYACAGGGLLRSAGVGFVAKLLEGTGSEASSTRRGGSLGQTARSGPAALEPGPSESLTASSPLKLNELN

| Structure (SMILES) | Ki [1] [µM] | IC50 (U-937 [2]) [µM] | IC50 (U-937 [3]) [µM] | Ki [4] [µM] |
| --- | --- | --- | --- | --- |
| Cn1cc(Cc2ccccc2)nc1N | – | > 100 | – | – |
| CCCCCCn1c(N)nc(Cc2ccccc2)c1Cc1ccccc1 | – | – | > 100 | – |
| COc1ccc(/C=C/CCCCOc2ccc(C(=O)c3cccc(C(=O)O)c3)cc2CCC(=O)O)cc1 | – | – | – | 0.36 |
| Cn1c(N)nc(Cc2ccc3c(c2)OCO3)c1Cc1ccc2c(c1)OCO2 [LEUCETTAMINE A] | 3.5 | 5.2 | – | – |

Continued, values first:

| Ki [1] [µM] | IC50 (U-937 [2]) [µM] | IC50 (U-937 [3]) [µM] | Ki [4] [µM] | Structure (SMILES) |
| --- | --- | --- | --- | --- |
| 19 | 30 | – | – | Cn1c(N)nc(Cc2ccccc2)c1Cc1ccccc1 |
| 2.4 | 3.8 | – | – | Cn1c(N)nc(Cc2ccc(CCCCO)cc2)c1Cc1ccccc1 |
| 27 | 40 | – | – | COc1cccc(Cc2nc(N)n(C)c2Cc2ccccc2)c1 |
| 9 | 13 | – | – | Nc1nc(Cc2ccccc2)c(Cc2ccccc2)[nH]1 |
| – | > 100 | – | – | Cc1[nH]c(N)nc1Cc1ccccc1 |
